Measurements as given in ChEMBL document CHEMBL1122415, “Folate antagonists. 20. Synthesis and antitumor and antimalarial properties of trimetrexate and related 6-[(phenylamino)methyl]-2,4-quinazolinediamines” (1983).
Values joined by “and” are separate entries in the source; they are usually repeats but may differ in a detail not shown here. Equal entries are not always repeated.

How the values were obtained:
Plasmodium berghei [1] = assay: Antimalarial effect against trophozoite-induced Plasmodium berghei in mice (Mus musculus) at 20 mg/kg subcutaneous dose; format: functional
Plasmodium berghei [2] = assay: Antimalarial effect against trophozoite-induced Plasmodium berghei in mice (Mus musculus) at 320 mg/kg subcutaneous dose; format: functional
Plasmodium berghei [3] = assay: Antimalarial effect against trophozoite-induced Plasmodium berghei in mice (Mus musculus) at 40 mg/kg subcutaneous dose; format: functional
Mus musculus [4] = assay: Antimalarial effect against trophozoite-induced Plasmodium berghei in mice (Mus musculus) after subcutaneous administration dose of 640 mg/kg; format: functional
Plasmodium berghei [5] = assay: Antimalarial effect against trophozoite-induced Plasmodium berghei in mice (Mus musculus) after subcutaneous dose of 160 mg/kg; format: functional
L1210 = assay: Molar concentration required to reduce the number of L1210 cells by 50% after incubation for 2 days; format: functional, Mus musculus; settings: read-out: ID50 (the source's name)
Summary of the method: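 L1210 leukemia cells in tissue culture exposed to drug for 2 days. ID50 is the molar concentration that reduces L1210 cell number by 50%. Mithramycin is the reference drug.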

Mus musculus [6] = species: Mus musculus; assay: Daily dose required for 90% parasitaemia in trophozoite induced Plasmodium berghei in 21 mice; format: functional
Summary of the method: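 Oral suppressive test in mice against a normal drug-sensitive P. berghei strain. Drug given continuously in the diet for six consecutive days, with doses as free base equivalent. SD90 is the daily dose (mg/kg) giving 90% suppression of parasitemia versus control mice, estimated graphically on semilog paper.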

Mus musculus [7] = assay: Antimalarial effect against trophozoite-induced Plasmodium berghei in mice (Mus musculus) after subcutaneous administration dose of 2.5 mg/kg; format: functional
Plasmodium berghei [8] = assay: Antimalarial effect against trophozoite-induced Plasmodium berghei in mice (Mus musculus) at 5 mg/kg subcutaneous dose; format: functional
Plasmodium berghei [9] = assay: Antimalarial effect against trophozoite-induced Plasmodium berghei in mice (Mus musculus) after subcutaneous dose of 10 mg/kg; format: functional
Plasmodium berghei [10] = assay: Change in mean survival time of Trophozoite-induced Plasmodium berghei infected mice (Mus musculus) after 160 mg/kg subcutaneous dose; 60 days survival; format: functional
Plasmodium berghei [11] = assay: Antimalarial effect against trophozoite-induced Plasmodium berghei in mice (Mus musculus) at 80 mg/kg subcutaneous dose; format: functional
Mus musculus [12] = assay: Antimalarial effect against trophozoite-induced Plasmodium berghei in mice (Mus musculus) after subcutaneous administration dose of 1.25 mg/kg; format: functional
Mus musculus [13] = assay: Antimalarial effect against trophozoite-induced Plasmodium berghei in mice (Mus musculus) after subcutaneous administration dose of 320 mg/kg; 3 survived after 60 days of postinfection; format: functional
Mus musculus [14] = assay: Antimalarial effect against trophozoite-induced Plasmodium berghei in mice (Mus musculus) after subcutaneous administration dose of 20 mg/kg; 2 survived after 60 days of postinfection; format: functional
Mus musculus [15] = assay: Antimalarial effect against trophozoite-induced Plasmodium berghei in mice (Mus musculus) after subcutaneous administration dose of 80 mg/kg; 1 survived after 60 days of postinfection; format: functional
Mus musculus [16] = assay: Antimalarial effect against trophozoite-induced Plasmodium berghei in mice (Mus musculus) after subcutaneous administration dose of 160 mg/kg; 3 survived after 60 days of postinfection; format: functional
Mus musculus [17] = assay: Antimalarial effect against trophozoite-induced Plasmodium berghei in mice (Mus musculus) after subcutaneous administration dose of 40 mg/kg; 2 survived after 60 days of postinfection; format: functional
Mus musculus [18] = assay: Antimalarial effect against trophozoite-induced Plasmodium berghei in mice (Mus musculus) after subcutaneous administration dose of 40 mg/kg; 3 survived after 60 days of post infection; format: functional
Mus musculus [19] = assay: Antimalarial effect against trophozoite-induced Plasmodium berghei in mice (Mus musculus) after subcutaneous administration dose of 40 mg/kg; 1 survived after 60 days of postinfection; format: functional

Structure (SMILES) | Delta MST (Plasmodium berghei [1]; 20 mg/kg) | Delta MST (Plasmodium berghei [3]; 40 mg/kg) | IC50 (L1210; Mus musculus, L1210, 48 h) [nM] | IC50 (L1210) | SD90 (Mus musculus [6]) [mg/kg/day] | Delta MST (Plasmodium berghei [1]) [days] | Delta MST (Plasmodium berghei [8]) [days] | Delta MST (Plasmodium berghei [9]) [days] | Delta MST (Plasmodium berghei [11]; 80 mg/kg) | other results
Nc1nc(N)c2cc(CN(C=O)c3ccc4cc(Cl)ccc4c3)ccc2n1 | 0.5 days and 0.3 days | 1.5 days and 0.5 days | 250 | 150 nM |  |  |  |  |  | Delta MST (Plasmodium berghei [2]; 320 mg/kg): 13.9 days and 13.7 days and 10.7 days; Delta MST (Mus musculus [4]): 16.9 days; Delta MST (Plasmodium berghei [5]; 160 mg/kg): 10.9 days and 4.1 days
CC(=O)O.Cc1c(CNc2ccc(Cl)cc2)ccc2nc(N)nc(N)c12 |  |  | 1.9 |  | 0.088 | 20.9 | 8.7 |  |  | Delta MST (Mus musculus [7]): 0.7 days; Delta MST (Plasmodium berghei [9]; 10 mg/kg): 19.8 days and 25.9 days and 8.8 days
CC(=O)O.COc1cc(NCc2ccc3nc(N)nc(N)c3c2)cc(OC)c1OC.O |  | 0.7 days and 0.3 days | 57 | 87 nM | 62 | 0.7 |  | 0.3 |  | Delta MST (Plasmodium berghei [2]): 7.9 days; Delta MST (Plasmodium berghei [5]; 160 mg/kg): 4.9 days and 4.5 days
CC(=O)O.Nc1nc(N)c2cc(CNc3ccc(Cl)c(C(F)(F)F)c3)ccc2n1.O.O |  | 10.5 days and 4.9 days |  |  |  | 5.1 |  |  | 27.2 days and 10.3 days | Delta MST (Plasmodium berghei [2]): 29.9 days; Delta MST (Plasmodium berghei [10]): 23.9 days; Delta MST (Plasmodium berghei [9]; 10 mg/kg): 4.9 days and 2.7 days
CC(=O)O.Cc1c(CNc2cccc(Br)c2)ccc2nc(N)nc(N)c12.O | 12.6 days and 11.2 days and 7.7 days | 9.3 days and 11.2 days | 4.4 | 3.7 nM | 0.2 |  | 7.7 |  | 21.8 days and 9.2 days | Delta MST (Mus musculus [12]): 0.5 days
CC(=O)O.Nc1nc(N)c2cc(CNc3cccc(Br)c3)ccc2n1 | 1.5 days and 1.8 days |  | 86 | 71 nM | 9 |  |  | 0.4 | 8.8 days and 10.2 days and 3.6 days | Delta MST (Plasmodium berghei [2]; 320 mg/kg): 9.2 days and 9.8 days; Delta MST (Mus musculus [13]): 9.2 days; Delta MST (Plasmodium berghei [3]): 3.1 days; Delta MST (Plasmodium berghei [5]): 9.2 days
CC(=O)O.Nc1nc(N)c2cc(CNc3ccc(Cl)cc3)ccc2n1.O.O |  |  | 27 | 35 nM | 1.9 | 5.1 |  |  | 6.9 days and 5.1 days | Delta MST (Plasmodium berghei [3]): 6.9 days; Delta MST (Plasmodium berghei [5]): 9.9 days
CC(=O)O.Cc1c(CNc2ccc(Cl)c(Cl)c2)ccc2nc(N)nc(N)c12 |  |  | 8.4 | 4.3 nM | 0.33 | 15.9 | 8.6 |  |  | Delta MST (Mus musculus [7]; 2.5 mg/kg): 7.2 days and 4 days; Delta MST (Mus musculus [14]): 15.8 days; Delta MST (Plasmodium berghei [3]): 29.8 days
CC(=O)O.Nc1nc(N)c2cc(CNc3cccc(Cl)c3)ccc2n1.O.O | 0.7 days and 0.5 days |  | 46 | 70 nM | 8.5 |  |  | 0.3 |  | Delta MST (Plasmodium berghei [2]; 320 mg/kg): 20.6 days and 16.4 days and 8.7 days; Delta MST (Plasmodium berghei [11]): 3.3 days; Delta MST (Plasmodium berghei [3]): 1.7 days; Delta MST (Mus musculus [4]): 9.9 days
CC(=O)O.Nc1nc(N)c2cc(CNc3ccc(Cl)c(Cl)c3)ccc2n1.O.O |  | 11.2 days and 5.8 days |  | 18 nM and 23 nM and 67 nM | 0.92 | 5.8 |  | 1.8 |  | Delta MST (Mus musculus [7]; 2.5 mg/kg): 0.4 days and 0.2 days; Delta MST (Mus musculus [15]): 11.8 days; Delta MST (Plasmodium berghei [5]; 160 mg/kg): 18.8 days and 19.8 days; Delta MST (Mus musculus [16]; 160 mg/kg): 11.8 days and 12.1 days
CC(=O)O.Nc1nc(N)c2c(Cl)c(CNc3ccc(Cl)c(Cl)c3)ccc2n1.O |  |  |  |  |  |  | 4.3 |  |  | Delta MST (Mus musculus [12]): 2.9 days
CC(=O)O.Nc1nc(N)c2cc(CN(N=O)c3ccc(Cl)c4ccccc34)ccc2n1 | 0.7 days and 0.5 days | 2.9 days and 2.7 days | 130 | 170 nM |  |  |  | 0.3 | 5.7 days and 5.9 days | Delta MST (Plasmodium berghei [2]; 320 mg/kg): 14.7 days and 14.9 days; Delta MST (Plasmodium berghei [5]; 160 mg/kg): 12.9 days and 13.1 days
CC(=O)O.Nc1nc(N)c2cc(CNc3ccc(Cl)c4ccccc34)ccc2n1.O |  |  | 22 | 13 nM |  |  | 9.9 |  |  | Delta MST (Mus musculus [7]): 5.5 days; Delta MST (Mus musculus [14]; 20 mg/kg): 11.9 days and 12.6 days and 12.9 days; Delta MST (Mus musculus [12]): 1.7 days; Delta MST (Plasmodium berghei [9]; 10 mg/kg): 10.3 days and 10.5 days and 10.7 days
CC(=O)O.Nc1nc(N)c2cc(CNc3ccc4cc(Cl)ccc4c3)ccc2n1.O.O | 8.3 days and 8.5 days |  | 140 | 260 nM |  |  |  | 3.3 |  | Delta MST (Mus musculus [17]): 20.6 days and 20.7 days
Nc1nc(N)c2cc(NCc3ccc(Cl)c(Cl)c3)ccc2n1 |  | 7.1 days and 2.7 days |  |  | 8.5 |  |  |  | 13.1 days and 7.3 days | Delta MST (Plasmodium berghei [5]): 9.9 days; Delta MST (Mus musculus [16]): 9.9 days
Nc1nc(N)c2c(Cl)c(CN(C=O)c3ccc(Cl)c(Cl)c3)ccc2n1 | 21.9 days and 21.6 days |  |  |  |  |  |  | 7.9 |  | Delta MST (Mus musculus [7]; 2.5 mg/kg): 4.1 days and 3.1 days; Delta MST (Plasmodium berghei [11]): 24.4 days; Delta MST (Plasmodium berghei [3]): 21.9 days; Delta MST (Mus musculus [18]): 23.9 days
Nc1nc(N)c2cc(CN(N=O)c3ccc(Cl)c(C(F)(F)F)c3)ccc2n1 | 5.1 days and 5.3 days | 10.9 days and 11.1 days |  |  |  |  |  | 1.3 |  | Delta MST (Mus musculus [15]; 80 mg/kg): 14.9 days and 15.2 days
Nc1nc(N)c2cc(CN(C=O)c3ccc(Cl)c(C(F)(F)F)c3)ccc2n1 |  | 1.5 days and 1.7 days |  |  |  | 0.3 |  | 0.3 |  | Delta MST (Plasmodium berghei [2]; 320 mg/kg): 12.5 days and 12.3 days; Delta MST (Mus musculus [4]): 9.9 days; Delta MST (Plasmodium berghei [5]; 160 mg/kg): 7.5 days and 6.3 days
Nc1nc(N)c2cc(N(Cc3ccc(Cl)c(Cl)c3)N=O)ccc2n1 |  |  |  |  |  |  | 2.9 |  |  | Delta MST (Mus musculus [14]): 20.9 days; Delta MST (Plasmodium berghei [9]; 10 mg/kg): 7.5 days and 9.9 days
CC(=O)N(Cc1ccc2nc(N)nc(N)c2c1)c1ccc(Cl)c(Cl)c1 |  |  | 300 | 190 nM | >15.1 | 1.3 |  | 0.9 | 8.3 days and 3.7 days and 4.1 days | Delta MST (Plasmodium berghei [3]): 3.7 days
CCc1nc(N)nc(N)c1-c1ccc(Cl)cc1 [PYRIMETHAMINE] |  |  |  |  |  |  | 3.1 | 5.3 |  | Delta MST (Mus musculus [7]): 4.7 days; Delta MST (Mus musculus [19]): 7.7 days and 6.1 days
